In assay [1] the test system is Bacillus subtilis. Put plainly: Antibacterial activity against Bacillus subtilis JCM 1465 assessed as detachment of plasma membrane from cell wall by microscopy. Format: functional, organism-based. In outline: (§1)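 B. subtilis JCM 1465T treated at 10× MIC for 90 min against an untreated control, then prepared for transmission electron microscopy. Longitudinal and cross sections examined.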

In assay [2] the test system is Bacillus subtilis. The experiment in a line: Antibacterial activity against Bacillus subtilis JCM 1465. Type of assay: functional. In short, it runs like this:
(§2)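 Spot-on-lawn method against each indicator strain, giving MIC. Activity determined at least twice per lantibiotic.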

Another assay relates to Micrococcus luteus. Put plainly: Antibacterial activity against Micrococcus luteus IFO 12708. Format: functional. In outline: as §2
In a further assay the test system is Listeria innocua. The experiment in a line: Antibacterial activity against Listeria innocua ATCC 33090. Type of assay: functional. In short, it runs like this: as §2
In another assay the test system is Lactococcus lactis. Put plainly: Antibacterial activity against Lactococcus lactis ATCC 19435. Format: functional. In short, it runs like this: as §2
The test system of the next assay is Enterococcus faecalis. The experiment in a line: Antibacterial activity against Enterococcus faecalis TUA 1344L. Type of assay: functional. In short, it runs like this:
as §2

The test system of assay [3] is Lactiplantibacillus plantarum. The experiment in a line: Antibacterial activity against Lactobacillus plantarum ATCC 14617. The note with it: ATCC 14917, in the assay text read “ATCC 14917” for “ATCC 14617”. Type of assay: functional. In outline:
as §2

Assay [4] has as its system Lactobacillus sakei. The experiment in a line: Antibacterial activity against Lactobacillus sakei JCM 1157. Format: functional. The note with it: Latilactobacillus sakei. In outline: as §2
Another assay has as its system Staphylococcus carnosus. The experiment in a line: Antibacterial activity against Staphylococcus carnosus TM300. Type of assay: functional. In outline:
as §2

Another assay concerns Cell membrane. Put plainly: Binding affinity to cell membrane of Bacillus subtilis JCM 1465 assessed as dissipation of nisin A-induced membrane potential.
In assay [5] the test system is Bacillus subtilis. Put plainly: Antibacterial activity against Bacillus subtilis JCM 1465 assessed as induction of pore formation-associated efflux of ATP by fluorescence assay. Format: functional, organism-based. In outline: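 ATP efflux from B. subtilis JCM 1465T cells treated with lantibiotic at 10× MIC, detected with a Lucifer-HS ATP detection kit. Run twice, representative data shown.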

For assay [6], the system named is Bacillus subtilis. Put plainly: Antibacterial activity against Bacillus subtilis JCM 1465 assessed as induction of pore formation-associated efflux of K+ ion by fluorescence assay. Type of assay: functional, organism-based. In short, it runs like this: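 K+ efflux from B. subtilis JCM 1465T cells exposed to lantibiotic at 10× MIC, measured with potassium-binding benzofuran isophthalate-AM (PBFI). Expressed relative to total K+ released after adding 1 μM nisin (100%). Run twice.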

Assay [7] deals with Bacillus subtilis. The experiment in a line: Antibacterial activity against Bacillus subtilis JCM 1465 assessed as single arrangement of initial stage of septal orientation by microscopy. Type of assay: functional, organism-based. In outline: as §1
The test system of assay [8] is Bacillus subtilis. The experiment in a line: Antibacterial activity against Bacillus subtilis JCM 1465 assessed as decrease in bacterial cell wall thickness by microscopy. Type of assay: functional, organism-based. In outline:
as §1

For assay [9], the system named is Lactobacillus sakei. The experiment in a line: Bacteriostatic against Lactobacillus sakei JCM 1157 assessed as decrease in cell viability after 24 hrs by turbidity assay. Type of assay: functional. As to conditions: Latilactobacillus sakei.
Assay [10] deals with Lactobacillus sakei. The experiment in a line: Bacteriostatic against Lactobacillus sakei JCM 1157 assessed as lysis of cell after 24 hrs by spectrophotometry. The note with it: Latilactobacillus sakei. Format: functional.
Assay [11] deals with Bacillus subtilis. Put plainly: Antibacterial activity against Bacillus subtilis JCM 1465 assessed as dissipation of membrane potential by fluorescence assay. Type of assay: functional, organism-based.

The results in this text go back to ChEMBL document CHEMBL1649563, “Nukacin ISK-1, a bacteriostatic lantibiotic” (2009).

Usually MIC stands for the lowest concentration that inhibits growth of the organism. Lower therefore signals greater potency.

Values after ≈ are worked out from the molar mass of the structure shown. Active and inactive are the calls of the source. The calls are words filed in the database; no cut-off is given here.

Take `C=C(NC(=O)[C@@H](NC(=O)[C@H](Cc1cnc[nH]1)NC(=O)[C@@H](NC(=O)[C@H](CO)NC(=O)[C@@H]1CSC(C)[C@@H]2NC(=O)[C@H](C)NC(=O)[C@@H](NC(=O)N(CCCCN)C(=O)[C@H](CCCCN)NC(=O)[C@@H](CCSC)NC(=O)[C@H](CC(N)=O)NC(=O)[C@@H]3CSC(C)[C@H](NC(=O)[C@H](CCCCN)NC(=O)[C@@H]4CSC(C)[C@H](NC(=O)[C@@H]5CSC[C@H](NC(=O)/C(=C/C)NC(=O)[C@@H](N)[C@@H](C)CC)C(=O)N[C@@H](CC(C)C)C(=O)NC(=C)C(=O)N[C@@H](CC(C)C)C(=O)N5)C(=O)N5CCC[C@H]5C(=O)NCC(=O)N4)C(=O)NCC(=O)N[C@@H](C)C(=O)N[C@@H](CC(C)C)C(=O)N[C@H](CCSC)C(=O)NCC(=O)N3)C(C)SC[C@H](NC2=O)C(=O)N[C@@H](Cc2cnc[nH]2)C(=O)N1)[C@@H](C)CC)C(C)C)C(=O)N[C@@H](CCCCN)C(=O)O` (stereo partly specified): the result in the assay on Bacillus subtilis [1], in the assay on Cell membrane, with Bacillus subtilis [5] and with Bacillus subtilis [6] was Active. The minimal inhibitory concentration (MIC) with Bacillus subtilis [2] was 0.008 µM (≈ 0.0277 µg/mL); in the assay on Micrococcus luteus it was 0.032 µM (≈ 0.111 µg/mL); in the assay on Listeria innocua, 0.065 µM (≈ 0.225 µg/mL); with Lactococcus lactis, 0.065 µM (≈ 0.225 µg/mL); with Enterococcus faecalis, 0.26 µM (≈ 0.902 µg/mL); in [3] it was 1.04 µM (≈ 3.61 µg/mL). In addition, the values for the minimum inhibitory concentration (MIC) in the assay on Lactobacillus sakei [4] and with Staphylococcus carnosus were 0.008 µM (≈ 0.0277 µg/mL) and 0.016 µM (≈ 0.0555 µg/mL), respectively.
With `C/C=C1\NC(=O)[C@H](Cc2ccccc2)NC(=O)[C@H](C(C)C)NC(=O)[C@H](Cc2ccccc2)NC(=O)[C@H](CCC(N)=O)NC(=O)[C@H](Cc2ccccc2)NC(=O)[C@@H]2CSC[C@@H](C(=O)N[C@@H](CO)C(=O)O)NC(=O)[C@H](CSC[C@@H]3NC(=O)[C@H](C(C)C)NC(=O)[C@@H](NC(=O)[C@@H]4CCCN4C(=O)[C@@H](NC(=O)[C@@H](NC(=O)CNC(=O)[C@H](CO)NC(=O)[C@H](CCCCN)NC(=O)[C@H](CCCCN)NC(=O)[C@@H](N)CCCCN)C(C)C)[C@@H](C)CC)[C@H](C)SC[C@H](NC(=O)[C@H](CC(=O)O)NC(=O)[C@H](Cc4cnc[nH]4)NC3=O)C(=O)N[C@@H](Cc3cnc[nH]3)C(=O)N[C@@H](CCSC)C(=O)N[C@@H](CC(N)=O)C(=O)N2)NC1=O`, the outcome in the assay on Bacillus subtilis [7], in the assay on Bacillus subtilis [8], in the assay with Lactobacillus sakei [9] and in the assay on Lactobacillus sakei [10] was Active. The MIC with Bacillus subtilis [2] stood at 0.26 µM (≈ 0.769 µg/mL); in the assay with Micrococcus luteus, 2.08 µM (≈ 6.16 µg/mL); against Listeria innocua, 16.6 µM (≈ 49.2 µg/mL); against Lactococcus lactis, 0.52 µM (≈ 1.54 µg/mL); in the assay with Enterococcus faecalis, 4.16 µM (≈ 12.3 µg/mL); with Lactobacillus sakei [4] it was 0.26 µM (≈ 0.769 µg/mL). In the assay on Staphylococcus carnosus, the MIC turned out to be 0.26 µM (≈ 0.769 µg/mL). Moreover, the outcome in the assay with Bacillus subtilis [11], in the assay with Bacillus subtilis [5] and in the assay with Bacillus subtilis [6] was inactive.
